Measurements reported in ChEMBL document CHEMBL1156446, “c-Src protein kinase inhibitors block assembly and maturation of dengue virus” (Proc Natl Acad Sci U S A, 2007).
The source made the active and inactive calls. The rule behind the calls is not given here.

Legend:
Dengue virus [1] = assay: Antiviral activity against Dengue virus infected in african green monkey Vero cells administered after viral challenge after 3 days by viral plaque assay; assay type: functional, organism-based
Outline: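 Cells were seeded at 1 × 10^4 per well and infected with DENV at moi 1. Protein kinase inhibitors were then added at two noncytotoxic concentrations, set beforehand by MTT assay in Vero cells. After 3 days, infectious yield in the supernatant was titrated by plaque assay. Activity was called at ≥five-fold (0.7 log) titer decrease.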

Dengue virus [2] = assay: Antiviral activity against Dengue virus infected in african green monkey Vero cells administered before viral challenge after 3 days by viral plaque assay; assay type: functional, organism-based
Outline: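 Monolayers seeded at 1 × 10^4 cells per well were pretreated for 180 min at 37°C with inhibitor at two noncytotoxic concentrations. They were then inoculated with DENV at moi 1 for 60 min at 37°C. Supernatant harvested 3 days postinfection was titrated by plaque assay. Activity was called at ≥five-fold (0.7 log) titer decrease.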

Dengue virus [3] = assay: Inhibition of viral spread in Dengue virus-infected african green monkey Vero cells assessed as accumulation of viral envelope protein within perinuclear region at 2.5 uM after 6 days by immunofluorescence assay relative to control; assay type: functional, organism-based
Outline: (§1)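 Vero, Huh-7 or C6/36 cells were infected with DENV2 at moi 1 and then treated with 2.5 μM inhibitor or DMSO. Cells were fixed at days 4, 5 and 6 postinfection and stained for envelope protein by immunofluorescence. Envelope localization, including perinuclear accumulation, and infection of surrounding cells were compared with the DMSO control.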

Dengue virus [4] = assay: Inhibition of viral spread in Dengue virus-infected asian tiger mosquito C6/36 cells assessed as accumulation of viral envelope protein within perinuclear region at 2.5 uM after 6 days by immunofluorescence assay relative to control; assay type: functional, organism-based; outline: as §1
dengue virus type 2 [5] = assay: Antiviral activity against Dengue virus 2 infected in human Huh7 cells; assay type: functional, organism-based; settings: Huh-7
Outline: (§2)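 Vero, Huh-7 or C6/36 cells were infected with DENV2 at moi 1. Inhibitor was then added at noncytotoxic concentrations of 50 nM–5 μM for three days. Virus titer in the culture supernatant was measured by plaque assay.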

Dengue virus [6] = assay: Inhibition of viral spread in Dengue virus-infected human Huh7 cells assessed as accumulation of viral envelope protein within perinuclear region at 2.5 uM after 6 days by immunofluorescence assay relative to control; assay type: functional, organism-based; settings: Huh-7; outline: as §1
Dengue virus [7] = assay: Inhibition of viral spread in Dengue virus-infected asian tiger mosquito C6/36 cells assessed as accumulation of viral envelope protein within perinuclear region at 2.5 uM after 4 days by immunofluorescence assay relative to control; assay type: functional, organism-based; outline: as §1
Dengue virus [8] = assay: Inhibition of viral spread in Dengue virus-infected asian tiger mosquito C6/36 cells assessed as accumulation of viral envelope protein within perinuclear region at 2.5 uM after 5 days by immunofluorescence assay relative to control; assay type: functional, organism-based; outline: as §1
dengue virus type 2 [9] = assay: Antiviral activity against Dengue virus 2 infected in asian tiger mosquito C6/36 cells; assay type: functional, organism-based; outline: as §2
Dengue virus [10] = assay: Inhibition of viral spread in Dengue virus-infected human Huh7 cells assessed as accumulation of viral envelope protein within perinuclear region at 2.5 uM after 4 days by immunofluorescence assay relative to control; assay type: functional, organism-based; settings: Huh-7; outline: as §1
Dengue virus [11] = assay: Inhibition of viral spread in Dengue virus-infected human Huh7 cells assessed as accumulation of viral envelope protein within perinuclear region at 2.5 uM after 5 days by immunofluorescence assay relative to control; assay type: functional, organism-based; settings: Huh-7; outline: as §1
Dengue virus [12] = assay: Inhibition of viral spread in Dengue virus-infected african green monkey Vero cells assessed as accumulation of viral envelope protein within perinuclear region at 2.5 uM after 5 days by immunofluorescence assay relative to control; assay type: functional, organism-based; outline: as §1
dengue virus type 2 [13] = assay: Antiviral activity against Dengue virus 2 infected in african green monkey Vero cells; assay type: functional, organism-based; outline: as §2
Dengue virus [14] = assay: Inhibition of viral spread in Dengue virus-infected african green monkey Vero cells assessed as accumulation of viral envelope protein within perinuclear region at 2.5 uM after 4 days by immunofluorescence assay relative to control; assay type: functional, organism-based; outline: as §1
dengue virus type 2 [15] = assay: Inhibition of Dengue virus 2 assembly in african green monkey Vero cells assessed as virus-induced membrane structures at 2.5 uM after 4 days postinfection by electron microscopy; assay type: functional, organism-based
Outline: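 DENV2-infected Vero cells were treated with 2.5 μM inhibitor, with DMSO-treated infected cells and DMSO-treated mock-infected cells as controls. At 4 days postinfection, cells were fixed in 2.5% glutaraldehyde plus 2.0% paraformaldehyde at 4°C for 24 h. Samples were embedded, sectioned and examined by transmission electron microscopy for virus particles and virus-induced membranes.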

dengue virus type 3 = assay: Antiviral activity against Dengue virus 3 H87 infected in african green monkey Vero cells; assay type: functional, organism-based
[16] = Inhibition of PDGFR
Modoc virus = assay: Antiviral activity against Modoc virus M544 infected in african green monkey Vero cells; assay type: functional, organism-based
dengue virus type 1 = assay: Antiviral activity against Dengue virus 1 Hawaii infected in african green monkey Vero cells; assay type: functional, organism-based
Poliovirus 1 = assay: Antiviral activity against Poliovirus 1 infected in african green monkey Vero cells; assay type: functional, organism-based
[17] = Inhibition of p38 MAPK
dengue virus type 4 = assay: Antiviral activity against Dengue virus 4 H241 infected in african green monkey Vero cells; assay type: functional, organism-based
dengue virus type 2 [18] = assay: Antiviral activity against Dengue virus 2 NGC infected in african green monkey Vero cells after 3 days by immunofluorescence assay; assay type: functional, organism-based; settings: 72 h
Outline: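 DENV2 NGC was adsorbed to Vero monolayers at moi 1 for 60 min at 37°C with 5% CO2, then washed with PBS. Inhibitor was added at 0.02–10 μM final in 0.25% DMSO and incubated for 3 days. Cells were fixed and stained with anti-E mAb, FITC secondary and DAPI. Infected cells were counted in four automated-microscope fields per well and compared with DMSO-treated infected wells. IC50 came from nonlinear regression.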

O=C(O)c1cc(NCc2cc(O)ccc2O)ccc1O
Activity (Dengue virus [1]): Active

O=C(O)c1cc(N(Cc2ccccc2O)Cc2cc(O)ccc2O)ccc1O
Activity (Dengue virus [1]): Active

O=S(=O)(c1cccc2c(I)cccc12)N1CCCNCC1
Activity (Dengue virus [1]): Active

COc1cc2ncnc(Nc3ccc(Oc4ccccc4)cc3)c2cc1OC
Activity (Dengue virus [1]): Active
Activity (Dengue virus [2]): Active

NC(=O)c1cccc(-c2cc(Nc3ccc(OC(F)(F)F)cc3)ncn2)c1
Activity (Dengue virus [1]): Active
Activity (Dengue virus [2]): Active

N#C/C(=C\c1ccc(O)c(O)c1)C(N)=O
Activity (Dengue virus [1]): Active

CC(C)(C)c1nc2c3ccc(F)cc3c3c(=O)[nH]ccc3c2[nH]1
Activity (Dengue virus [2]): Active

Cn1cc(/C=C2\C(=O)Nc3ccc(S(N)(=O)=O)cc32)c2ccccc21
Activity (Dengue virus [1]): Active
Activity (Dengue virus [2]): Active

Brc1c(Br)c(Br)c2[nH]nnc2c1Br
Activity (Dengue virus [1]): Active
Activity (Dengue virus [2]): Active

COc1cc2ncnc(Nc3cccc(Br)c3)c2cc1OC
Activity (Dengue virus [1]): Active

CN1CCN(CCOc2cc(OC3CCOCC3)c3c(Nc4c(Cl)ccc5c4OCO5)ncnc3c2)CC1
Activity (Dengue virus [3]): Active
Activity (Dengue virus [4]): Active
Activity (Dengue virus [1]): Active
Activity (dengue virus type 2 [5]): Dose-dependent effect
Activity (Dengue virus [6]): Active
Activity (Dengue virus [7]): Active
Activity (Dengue virus [8]): Active
Activity (dengue virus type 2 [9]): Dose-dependent effect
Activity (Dengue virus [10]): Active
Activity (Dengue virus [11]): Active
Activity (Dengue virus [12]): Active
Activity (dengue virus type 2 [13]): Dose-dependent effect
Activity (Dengue virus [14]): Active

Cc1nc(Nc2ncc(C(=O)Nc3c(C)cccc3Cl)s2)cc(N2CCN(CCO)CC2)n1 [DASATINIB]
Activity (dengue virus type 2 [15]): Active
Activity (Dengue virus [3]): Active
Activity (Dengue virus [4]): Active
Activity (Dengue virus [1]): Active
Activity (dengue virus type 3): Dose-dependent effect
Activity (dengue virus type 2 [5]): Dose-dependent effect
IC50 [16]: 28 nM
Activity (Dengue virus [6]): Active
Activity (Modoc virus): Dose-dependent effect
Activity (dengue virus type 1): Dose-dependent effect
Activity (Dengue virus [7]): Active
Activity (Dengue virus [8]): Active
Activity (dengue virus type 2 [9]): Dose-dependent effect
Activity (Poliovirus 1): inactive
IC50 [17]: 100 nM
Activity (dengue virus type 4): Dose-dependent effect
Activity (Dengue virus [10]): Active
Activity (Dengue virus [11]): Active
Activity (Dengue virus [12]): Active
Activity (dengue virus type 2 [13]): Dose-dependent effect
Activity (Dengue virus [14]): Active

Cc1ccc(NC(=O)c2ccc(CN3CCN(C)CC3)cc2)cc1Nc1nccc(-c2cccnc2)n1
Activity (Dengue virus [2]): Active

CCN(CC)CCNC(=O)c1c(C)[nH]c(/C=C2\C(=O)Nc3ccc(Cl)cc32)c1C
Activity (Dengue virus [1]): Active

CNc1ncc2c(n1)N(C)C(=O)N(c1cc(NC(=O)c3cc(-n4cnc(C)c4)cc(C(F)(F)F)c3)ccc1C)C2
Activity (Dengue virus [1]): Active
Activity (Dengue virus [2]): Active

Cc1ccc(Nc2nccc(-c3ccccc3)n2)cc1F
Activity (Dengue virus [2]): Active

O=C1Cc2c([nH]c3ccc(Br)cc23)-c2ccccc2N1
Activity (Dengue virus [1]): Active

COc1c(C)c2c(c(O)c1C/C=C(\C)CCC(=O)O)C(=O)OC2 [MYCOPHENOLIC ACID]
EC50 (dengue virus type 2 [18]): 5700 nM
